Series [1] has as its system Mus musculus. As to the kind of experiment: Effective dose against Mice ataxia, ip administration. The class given is functional. Put shortly: (§1)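 Mouse behaviour after ip dosing assessed by a modification of the method of ref 7; ataxia, docility and loss of righting reflex scored, 10 mice per dose, ED50 in mg/kg ip.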
The subject of series [2] is Mus musculus. Nature of the series: Effective dose against loss of righting reflex in mice (10 mice per dose, ip). It is filed as functional. Put shortly: as §1
Series [3] relates to Mus musculus. Nature of the series: Effective dose against Mice docility, ip administration. The class given is functional. Put shortly:
as §1

For series [4], the system named is Mus musculus. Nature of the series: Ability to reinduce anesthesia (70 mg/kg, iv) following recovery of loss of righting reflex obtained with hexobarbital. The class given is functional.
Series [5] has as its system Mus musculus. As to the kind of experiment: Anticonvulsant activity against N-sulfamoylhexahydrozepine (10 mice were used per dose, ip). It is filed as functional. In short, it runs like this: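 Mice given compound ip, 10 per dose, then challenged with N-sulfamoylhexahydroazepine by methods of ref 9; ED50 (mg/kg ip) for protection determined.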
For series [6], the system named is Mus musculus. As to the kind of experiment: Ability to produce neurological deficit in the rotarod test (10 mice were used per dose, ip). It is filed as functional. In short, it runs like this:
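Rotarod method of ref 10, intraperitoneal dosing, 10 mice per dose; neurological deficit scored and ND50 (mg/kg ip) derived.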
For orientation: Falling from the rotarod earlier than controls is read as motor impairment.

A short description of series [7]: Lethal dose was obtained by 2-h post administration (ip), using four male Royal Hart Wistar rats. The class given is toxicity, organism-based. The note with it: rat, in vivo. In short, it runs like this:
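Male Royal Hart Wistar rats, 136-160 g, housed in pairs in wire cages, given compound ip; deaths read 2 h after dosing, four rats per compound; LD50 estimated by probit analysis.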

Series [8] is described as follows: Ratio of the oral dose of the test compound relative to that of methaqualone (15 mg/kg, po) to induce sleep in Cebus monkey;NA is Not Active. The class given is functional, organism-based. In short, it runs like this: (§2)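 Cebus monkeys restrained in chairs within sound-attenuated cubicles; dosing per os at 5:00 p.m., five channels recorded, EEG over 13.5 h, Monday–Thursday, visually scored. Each animal its own control versus last 15 control nights (intragastric carboxymethylcellulose placebo). Value is oral dose of test substance relative to methaqualone 15 mg/kg po inducing sleep in the same monkey; NA = no sleep at any dose.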

Series [9] deals with Monkey. Nature of the series: Ratio of the oral dose of the test compound relative to that of methaqualone (15 mg/kg, po) to induce sleep in Cebus monkey. It is filed as functional. Put shortly:
as §2

A short description of series [10]: Ratio of the oral dose of the test compound relative to that of methaqualone (15 mg/kg, po) to induce sleep in Cebus monkey; NA is Not Active. It is filed as functional, organism-based. In short, it runs like this: as §2

Calls of active or inactive are those of the source. The calls are words filed in the database; no cut-off is given here.

On to `CN1C(=O)CCC1(O)c1ccc(C(F)(F)F)cc1` (stereo not given), for which the ED50 in series [1] was more than 200 mg/kg; in series [2] it was more than 200 mg/kg; in series [3] it was more than 200 mg/kg; in series [5], 132 mg/kg. In addition, in series [4], the RD50 was more than 200 mg/kg. The compound also displayed an ND50 in [6] of 140.5 mg/kg. For the same compound, the LD50 at 2 h in [7] is more than 400 mg/kg.
Regarding `O=C(/C=C/c1cccc(C(F)(F)F)c1)NCCO`, the ED50 is 117 mg/kg in series [1], 186 mg/kg in series [2], 78.6 mg/kg in series [3] and 100 mg/kg in series [5]. In addition, the RD50 in series [4] was 66.7 mg/kg. Further, the ND50 in [6] stood at 115.8 mg/kg. The same compound gave an LD50 at 2 h in series [7] of 400 mg/kg.
On to `NC(=O)/C=C/c1cccc(C(F)(F)F)c1`, for which the ED50 in [1] turned out to be 42.9 mg/kg; in series [2] it was 54.5 mg/kg; in series [3], 37.5 mg/kg; in [5], 49.5 mg/kg. For the same compound, the Ratio result in series [8] was “inactive”. Besides, the RD50 in [4] was found to be 17.2 mg/kg. The compound also had an ND50 in series [6] of 46.9 mg/kg. Also, the 50% lethal dose (LD50) at 2 h in series [7] was found to be 260 mg/kg.
Regarding `CC(C)CNC(=O)CCC(=O)c1cccc(C(F)(F)F)c1`, the 50% effective dose (ED50) in [1], in series [2], in [3] and in [5] was more than 200 mg/kg each time. Further, in series [4], the RD50 is more than 200 mg/kg. Further, the ND50 in series [6] was more than 200 mg/kg. The compound further gave a median lethal dose (LD50) at 2 h in series [7] of 162 mg/kg.
Regarding `O=C1CCC(O)(c2cccc(C(F)(F)F)c2)N1` (stereo not given), the ED50 in series [1], in series [2], in series [3] and in series [5] was more than 200 mg/kg each time. For the same compound, in [9], the Sleep ratio was found to be 0.1. Besides, the RD50 in [4] stood at 150 mg/kg. This compound also gave an ND50 in series [6] of more than 200 mg/kg. The compound also gave a median lethal dose (LD50) at 2 h in series [7] of more than 400 mg/kg.
On to `CN1C(=O)CCC1(O)c1cccc(Cl)c1` (stereo not given), for which the median effective dose (ED50) in series [1] is 186 mg/kg; in series [2], more than 200 mg/kg; in series [3] it was 158 mg/kg; in series [5] it was more than 150 mg/kg. Moreover, the RD50 in series [4] was more than 150 mg/kg. The ND50 in series [6] is more than 150 mg/kg. Further, the median lethal dose (LD50) at 2 h in [7] is more than 400 mg/kg.
On to `CNC(=O)/C(C)=C/c1cccc(C(F)(F)F)c1`, for which the 50% effective dose (ED50) in series [1] was 75 mg/kg; in series [2], more than 100 mg/kg; in series [3], 75 mg/kg; in series [5], 68.8 mg/kg. Moreover, in series [9], the Sleep ratio came to 0.3. The compound also registered an RD50 in series [4] of 24.7 mg/kg. Besides, in [6], the ND50 is more than 75 mg/kg. Moreover, the median lethal dose (LD50) at 2 h in series [7] was 300 mg/kg.
Regarding `CN(C)C(=O)CCC(=O)c1cccc(C(F)(F)F)c1`, the ED50 in series [1] is more than 50 mg/kg; in series [2], more than 50 mg/kg; in [3], more than 50 mg/kg; in [5], more than 37.5 mg/kg. The RD50 in series [4] came out at 127.6 mg/kg. The same compound showed an ND50 in series [6] of more than 37.5 mg/kg. Moreover, in series [7], the median lethal dose (LD50) at 2 h came out at 300 mg/kg.
On to `O=C(/C=C/c1ccccc1)NCCO` [IDROCILAMIDE], for which the ED50 in series [1] is 183 mg/kg; in series [2], more than 200 mg/kg; in series [3], 183 mg/kg; in [5], 117 mg/kg. In addition, the RD50 in [4] worked out at 75 mg/kg. In addition, the ND50 in series [6] was more than 200 mg/kg. Moreover, in series [7], the LD50 at 2 h was more than 400 mg/kg.
For `CN1CCN(C(=O)/C=C/c2cccc(C(F)(F)F)c2)CC1`, the median effective dose (ED50) was more than 100 mg/kg in series [1], more than 100 mg/kg in [2], more than 100 mg/kg in series [3] and more than 75 mg/kg in series [5]. The same compound returned an RD50 in [4] of more than 75 mg/kg. The compound also displayed an ND50 in series [6] of more than 75 mg/kg. Also, the 50% lethal dose (LD50) at 2 h in [7] is 300 mg/kg.
As for `Cc1cccc(C2(O)CCC(=O)N2C)c1` (stereo not given), the Ratio entry in series [10] was “inactive”. In addition, the ED50 in series [1] amounted to 93 mg/kg; in series [2], 138 mg/kg; in [3] it was 81.5 mg/kg; in series [5], 60.9 mg/kg. Moreover, in [4], the RD50 came to 49.5 mg/kg. In [6], this compound yielded an ND50 of 111.5 mg/kg. The compound also returned a median lethal dose (LD50) at 2 h in series [7] of 300 mg/kg.
`O=C(CCC(=O)c1cccc(C(F)(F)F)c1)NC1CCCCC1`: the median effective dose (ED50) in series [1], in [2], in series [3] and in [5] was more than 200 mg/kg in each case. This compound also came in with an RD50 in series [4] of more than 200 mg/kg. In [6], this compound yielded an ND50 of more than 200 mg/kg. Besides, the median lethal dose (LD50) at 2 h in series [7] is more than 400 mg/kg.
As to `CCC(C)NC(=O)CCC(=O)c1cccc(C(F)(F)F)c1` (stereo not given), the median effective dose (ED50) in series [1], in series [2], in [3] and in [5] was more than 200 mg/kg each time. Further, the RD50 in series [4] was more than 50 mg/kg. The compound further displayed an ND50 in series [6] of more than 150 mg/kg. The LD50 at 2 h in series [7] is 300 mg/kg.

The term ED50 denotes the dose that gives a 50% effect, or the effect in half of the subjects. Usually LD50 stands for the dose expected to kill half of the subjects tested.

The values are drawn from ChEMBL document CHEMBL1123065, “Sleep-inducing N-alkyl-5-[m-(trifluoromethyl)phenyl]-5-hydroxy-2-pyrrolidinones and N-alkyl-3-(trifluoromethyl)cinnamamides” (J Med Chem, 1985).
